Test results reported in PMC6497404 (Vaccine, 2019).

How the values were obtained:
[1] = system: C. albicans SC5314 (disseminated candidiasis in BALB/c mice); assay: Active vaccination; format: in vivo, Candida albicans; conditions: mimotope-pulsed DCs; lethal i.v. challenge; extended observation
BALB/c mice = assay: Serum antibody ELISA after immunization with antigen-pulsed dendritic cells; format: in vivo, mouse; conditions: after first booster; mimotope-pulsed DCs i.p.; sera diluted 1:200
Procedure, shortened: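 Female BALB/c mice, 5–7 weeks old. Bone-marrow DCs pulsed with peptide antigen (1 μM) on day 6, matured with PGE₂ (10⁻⁷M) plus LPS (2 μg/ml) for 24h from day 7, washed on day 9. 5 × 10⁵ DCs in DPBS given i.p., with i.p. boosts of fresh pulsed DCs without adjuvant at days 14 and 28. Controls received DCs or DPBS. Sera diluted 1:200 and tested by ELISA.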

| Sequence | Protection against disseminated candidiasis (mimotope vaccination) [1] | Antibody ELISA titers in immune sera against the mimotope (BALB/c mice) |
| --- | --- | --- |
| SWYEGLRLI [PS55] | neither of the two other mimotopes PS55 or PS76 induced protection | – |
| WVPPGSWYL [PS2] | – | highest |
| YRQFVTGFW [PS76] | neither of the two other mimotopes PS55 or PS76 induced protection | – |
| SYLTTGGFW [PS28] | – | highest |
| HYKTYGGYW [PS31] | – | highest |
